F508del corr: correctors of CFTR F508del function in bronchial epithelial cells; CFBE cells, YFP halide quenching; stimulated with forskolin plus potentiator P3; % fluorescence drop versus neutral controls; activity (quench increase), % at 7.58 µM; hit rate 0.36% among 350,000; AID 720511;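 active = mean added fluorescence quench of at least 8% versus neutral control, with both replicates also reaching 8%; inconclusive = only one of the mean or replicate conditions met; inactive = mean below 8% and not both replicates reaching 8%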;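 note: cells transiently co-express mutant CFTR-F508del with the halide-sensitive YFP; corrector assay measuring rescue of mutant channel to the surface after 24 h compound exposure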
FGF22 binding: shifts melting point of recombinant human FGF22. Q9HCT0. recombinant FGF22 thermal shift, SYPRO orange fluorescence; percent of sucrose octasulfate shift, DMSO zero. activity (Tm shift, normalised), % at 9.99 µM. hit rate 1.5% among 340,000;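 active = mean Tm shift, scaled 0 neutral to 100 positive control, at about 1.3% or above, every replicate too, limit read from the data; inconclusive = no clear call, values can overlap the other calls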
ERAP1 inh: blocks human ERAP1 aminopeptidase activity | hit rate 0.15% among 340,000 | recombinant ERAP1, Leu-AMC fluorescence, 60 min | inhibition, % at 10.7 µM | AID 652197 | Q9NZ08;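 active = mean replicate inhibition of at least 30%, or all replicates individually reaching that 30% level; inactive = mean below 30% and not every replicate reaching it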
E-sel inducer: E-selectin induction on HUVECs. P16581. HUVEC E-selectin immunofluorescence imaging; normalized: neutral wells 0, TNF-alpha wells 100. activation, % at 7.58 µM. hit rate 0.37% among 260,000. AID 686992;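 active = mean E-selectin-positive cell signal at least 10% of the positive control, reached in at least 60% of replicates, without over 20% cell loss; inconclusive = no rule given, readout overlaps actives, possibly toxicity-flagged; inactive = the rest, including those meeting only one limit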
Target sequence (P16581 whole entry, looked up): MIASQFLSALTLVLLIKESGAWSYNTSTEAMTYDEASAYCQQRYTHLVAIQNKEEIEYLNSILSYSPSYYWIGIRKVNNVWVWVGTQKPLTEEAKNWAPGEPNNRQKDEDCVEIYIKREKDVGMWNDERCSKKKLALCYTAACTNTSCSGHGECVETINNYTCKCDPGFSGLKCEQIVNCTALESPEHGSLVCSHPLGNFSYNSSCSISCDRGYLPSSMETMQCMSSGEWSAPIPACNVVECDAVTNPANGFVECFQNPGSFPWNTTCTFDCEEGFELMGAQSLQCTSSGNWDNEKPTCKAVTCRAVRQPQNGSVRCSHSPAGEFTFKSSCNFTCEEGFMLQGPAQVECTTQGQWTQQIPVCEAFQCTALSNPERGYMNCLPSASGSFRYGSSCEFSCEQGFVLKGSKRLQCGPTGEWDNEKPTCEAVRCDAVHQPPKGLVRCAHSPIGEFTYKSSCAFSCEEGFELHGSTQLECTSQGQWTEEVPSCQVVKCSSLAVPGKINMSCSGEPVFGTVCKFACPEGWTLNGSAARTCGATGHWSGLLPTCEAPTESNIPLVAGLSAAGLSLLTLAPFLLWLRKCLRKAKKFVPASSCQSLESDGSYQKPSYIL
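Test system – human umbilical vein endothelial cells (HUVEC), E-selectin induction · Input – 3,000 HUVEC seeded per well · Buffer or medium – EGM-2, gelatin · Compound dosing – single-point compound dose · Detection – immunofluorescence imaging · Measure – percent E-selectin-positive cells · Controls – TNF-alpha high, DMSO low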
DENV2 CPE: protects cells from dengue virus 2 cytopathic effect; DENV2-infected cells, cytopathic effect rescue, plate reader; CPE inhibition, % at 9.99 µM; hit rate 1.7% among 350,000; AID 651640; in the data active = CPE inhibition above about 20%, passing the limit was not always enough; inconclusive = no clear call, values can overlap the other calls; tested in BHK-21 cells
Numbers stand for hits; i = inactive; ? = inconclusive; nt = no result shown. Sampled rows, rich in hits. Any-hit rate of the full collection: about 3.7%.

SMILES	F508del corr	FGF22 binding	ERAP1 inh	E-sel inducer	DENV2 CPE
CC(=O)c1c(C)[nH]c(C(=O)Nc2ccc(F)cc2F)c1C	i	i	i	nt	i
CC(CN1CCCCC1)OC(=O)c1ccco1 (stereo not drawn)	i	i	i	38.9	i
O=C(Nc1ccccc1F)Nc1ccccc1F	i	43.7	i	nt	i
O=C(CSc1nc2ccccc2[nH]1)Nc1cccc(S(=O)(=O)N2CCOCC2)c1	i	1.8	i	nt	i
Cc1ccccc1-c1nc2c(s1)CCc1onc(-c3ccc(Cl)cc3)c1-2	i	i	i	i	105
COc1ccccc1C(=O)NC(=O)CSc1nncn1C	i	i	i	i	i
COc1ccccc1Nc1nc(N)nc(CN2CCN(c3ccccc3F)CC2)n1	nt	nt	nt	i	nt
CC(=O)N1CC2(C1)[C@H](c1ccc(-c3ccc(C#N)cc3)cc1)[C@H](CO)N2CCC(F)(F)F	i	i	i	i	33.3
CN1[C@@H]2c3ccc(-c4ccc(F)cc4)c(=O)n3C[C@H]1[C@H](CO)[C@H]2C(=O)Nc1nccs1	i	i	i	i	i
COCC(=O)N(C)C[C@H]1Oc2cc(C#CCC3CCCC3)ccc2S(=O)(=O)N([C@H](C)CO)C[C@H]1C	i	i	nt	i	i
Cc1noc(C)c1NC(=O)N(C)C[C@H]1Oc2c(NC(=O)c3ccc(-c4nccs4)cc3)cccc2C(=O)N([C@@H](C)CO)C[C@H]1C	i	i	i	nt	24
CC(C)(C)Cc1nnc(NC(=O)Cc2ccc([N+](=O)[O-])cc2)s1	nt	nt	nt	i	nt
C[C@H]1CN([C@@H](C)CO)C(=O)Cc2cc(NC(=O)Nc3ccc4c(c3)OCO4)ccc2O[C@@H]1CN(C)C	i	i	i	233	i
C[C@@H]1CN([C@H](C)CO)C(=O)c2cc(NC(=O)Cc3ccccc3)ccc2O[C@@H]1CN(C)C(=O)Nc1ccccc1	i	i	i	i	i
C=CC[C@]12C=C(OC)C(=O)C(OC)=C1O[C@@H](c1ccc3c(c1)OCO3)[C@H]2C	i	i	i	nt	30.2
CCCCCc1nnc(NC(=O)Cc2ccc([N+](=O)[O-])cc2)s1	?	43	i	i	i
COc1ccc(NC(=O)Nc2ccc3c(c2)C(=O)N([C@@H](C)CO)C[C@H](C)[C@@H](CN(C)Cc2ccc4c(c2)OCO4)OCCCC[C@@H](C)O3)cc1	i	i	i	i	i
Cc1ccc(S(=O)(=O)N(C)C[C@@H]2OCCCC[C@H](C)Oc3ccc(NS(C)(=O)=O)cc3C(=O)N([C@H](C)CO)C[C@@H]2C)cc1	i	i	i	i	56.9
CCN(CC)c1ccc(CNc2nc3ccccc3n2C)cc1	i	42.9	i	i	i
C[C@@H]1CN([C@H](C)CO)C(=O)c2cccc(NC(=O)C3CCOCC3)c2O[C@@H]1CN(C)Cc1ccc(Oc2ccccc2)cc1	i	i	i	380.2	i
COc1cc(C=c2c3ccccc3n3c2cc(-c2ccccc2)[n+]3C)cc(OC)c1OC	i	i	i	139	i
C[C@@H]1CN([C@H](C)CO)S(=O)(=O)c2ccc(-c3ccc(C(=O)N(C)C)cc3)cc2O[C@@H]1CN(C)C(=O)C1CCCCC1	i	i	i	i	i
Cc1c(C#N)c(NC(=O)CCl)n(Cc2ccc(F)cc2)c1C	i	i	i	41.7	i
Cc1cc(C)c(C(=O)COC(=O)CN2C(=O)NC3(CCCC3)C2=O)cc1C	i	43.1	i	i	i
O=C(COC(=O)c1cn(-c2ccccc2)nc1-c1ccc(F)cc1)Nc1ncc(Cl)cc1Cl	i	44	i	nt	i
SMILES	F508del corr	FGF22 binding	ERAP1 inh	E-sel inducer	DENV2 CPE
CC(=O)C1=C(C)N(Cc2ccc(Cl)cc2)C(=S)NC1c1ccccc1 (stereo not drawn)	i	i	i	i	i
CCCNC(=O)C[C@H]1CC[C@H]2[C@@H](COc3ccc(NC(=O)Nc4ccccc4F)cc3C(=O)N2C)O1	i	i	i	i	i
O=C(CCC(=O)N/N=C/c1ccco1)N/N=C/c1ccco1	i	i	i	i	?
CCCC#Cc1ccc([C@H]2[C@@H](CO)N3CCCCN(Cc4ccncc4)C[C@H]23)cc1	i	i	i	i	i
CC(CN1CCCC1)OC(=O)Cc1ccc(Cl)cc1 (stereo not drawn)	i	i	i	nt	i
CCCNC(=O)C[C@@H]1CC[C@H]2[C@@H](COc3ccc(NC(=O)c4cccc(OC)c4)cc3C(=O)N2C)O1	i	i	i	i	46.0
Cn1c(=O)c([N+](=O)[O-])c(NCCCn2ccnc2)c2ccccc21	i	i	nt	74	i
Cc1cc(O)cc(=O)n1-c1cccc(F)c1	i	i	i	i	i
CC[n+]1ccccc1/C=C/c1ccc(N(C)C)cc1	i	i	i	nt	i
CCCNC(=O)N1C[C@H](O)COC[C@H]2O[C@@H](CC(=O)N3CCOCC3)CC[C@@H]21	i	i	i	i	i
CC(C)NC(=O)N(C)C[C@@H]1Oc2ccc(NC(=O)Cc3cn(C)c4ccccc34)cc2C(=O)N([C@H](C)CO)C[C@@H]1C	i	i	i	i	i
N#C/C(=C(/O)COC(=O)c1ccc(C#N)cc1)c1nc2ccccc2s1	i	44	i	nt	?
C[C@@H]1CN([C@H](C)CO)C(=O)c2cc(NC(=O)Nc3ccc(C(F)(F)F)cc3)ccc2O[C@@H](C)CCCCO[C@H]1CN(C)C	i	nt	nt	i	nt
COC1OCC(O)C(OC(=O)c2ccccc2)C1OC(=O)c1ccccc1 (stereo not drawn)	i	43	i	i	i
Cc1ccc(NC(=O)CCCSc2nc3ccccc3[nH]2)cc1	i	i	i	nt	i
CCCN(C)C[C@H]1OCCCC[C@H](C)Oc2ccc(NC(=O)CCC(F)(F)F)cc2C(=O)N([C@H](C)CO)C[C@H]1C	i	i	i	i	i
CC(C)Nc1nc(Nc2ccc(C#N)cc2)c2sccc2n1	8.1	i	i	i	i
COc1ccc(S(=O)(=O)N(C)C[C@@H]2Oc3ccc(NC(=O)CCCCCC(=O)Nc4ccccc4N)cc3C(=O)N([C@@H](C)CO)C[C@@H]2C)cc1	i	i	i	i	36
OC[C@@H]1[C@H](c2ccccc2)C2(CN(Cc3nccs3)C2)N1Cc1cccnc1	i	i	i	i	i
COc1ccc(S(=O)(=O)N(C)C[C@H]2Oc3c(NC(=O)NC(C)C)cccc3C(=O)N([C@@H](C)CO)C[C@@H]2C)cc1	i	i	i	i	i
Cc1[nH][nH]c(=O)c1C(c1ccc(-c2ccc(F)cc2)o1)c1c(C)[nH][nH]c1=O	i	43.0	i	i	i
C[C@@H]1CN([C@@H](C)CO)C(=O)c2cc(NC(=O)Nc3ccc(C(F)(F)F)cc3)ccc2O[C@@H]1CN(C)C(=O)NC1CCCCC1	i	i	i	i	101
C[C@H](CO)N1C[C@H](C)[C@@H](CN(C)Cc2ccncc2)Oc2ccc(NC(=O)CCCCCC(=O)Nc3ccccc3N)cc2CC1=O	i	i	i	nt	53.2
